Assay outcomes deposited in PubChem by several laboratories.
Most compounds without a hit are left out; they make up all but 4.1% or so of the library.
hERG rescue – shields human hERG channel from block by proarrhythmic agents. Q12809. CHO-hERG, FluxOR thallium flux, dofetilide IC70 present. activation (rescue from dofetilide block), less the hit threshold, % at 10 µM. 310,000 compounds, 0.51% hits. AID 1511;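 active means activation above the mean of controls blocked by dofetilide plus 5 SD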;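 further: thallium influx through hERG after potassium depolarization seen as dye fluorescence rise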
KCNQ1 act – human KCNQ1 channel potentiation or activation | 310,000 compounds, 0.35% hits | B-score at 10 µM | CHO-K1 KCNQ1, thallium flux FluxOR fluorescence; active compounds read high | AID 2648 | P51787;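 active means fluorescence ratio B-score, a plate-corrected score, at least three library SD, with initial intensity B-score within 5 SD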
Target sequence (P51787 whole entry, looked up): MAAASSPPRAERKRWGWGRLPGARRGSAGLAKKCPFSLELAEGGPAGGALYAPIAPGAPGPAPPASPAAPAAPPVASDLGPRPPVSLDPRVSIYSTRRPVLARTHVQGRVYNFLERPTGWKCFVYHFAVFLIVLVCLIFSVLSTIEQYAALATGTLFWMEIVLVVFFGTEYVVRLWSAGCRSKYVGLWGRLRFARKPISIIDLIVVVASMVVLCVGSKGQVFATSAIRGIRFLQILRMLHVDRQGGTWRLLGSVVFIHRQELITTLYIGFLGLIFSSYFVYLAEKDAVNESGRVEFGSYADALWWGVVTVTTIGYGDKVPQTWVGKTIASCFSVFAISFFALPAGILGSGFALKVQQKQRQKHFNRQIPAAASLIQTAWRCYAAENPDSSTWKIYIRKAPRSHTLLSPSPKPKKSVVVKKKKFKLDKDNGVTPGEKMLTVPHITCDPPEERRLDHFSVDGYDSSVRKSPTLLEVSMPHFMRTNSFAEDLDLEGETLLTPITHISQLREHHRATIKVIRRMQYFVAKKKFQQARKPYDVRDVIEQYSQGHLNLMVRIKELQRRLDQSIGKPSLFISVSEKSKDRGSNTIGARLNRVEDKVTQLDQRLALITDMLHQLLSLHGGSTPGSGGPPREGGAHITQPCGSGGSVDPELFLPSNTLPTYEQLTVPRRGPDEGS
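assay system = CHO-K1 cells stably expressing KCNQ1 | medium = assay buffer, equal DMSO in all wells | timing = 37 °C overnight plating, 90-min dark dye load, 20-min compound pretreatment | measured by = kinetic FluxOR thallium fluorescence, 10-s 1-Hz baseline, 110-s post-stimulus read | measure = fluorescence change relative to baseline, converted to B score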
KCNQ1 block – blocks the human KCNQ1 potassium channel; P51787; 310,000 compounds, 1.3% hits; AID 2642; CHO-K1 KCNQ1, FluxOR thallium flux fluorescence; active compounds read high; B-score at 10 µM;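 active means compounds whose thallium flux B-score, printed positive for inhibition, exceeds three library SD while starting fluorescence stays within three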;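 further: channel opened by potassium depolarization with thallium stimulus after 20 min compound exposure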
KCNK9 block – human KCNK9 channel inhibition. Q9NPC2. 310,000 compounds, 1.2% hits. B-score at 10 µM. HEK293 KCNK9, FluxOR thallium flux fluorescence; active compounds read low;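 active means ratio B-score over 3 SD below the library mean, with starting fluorescence within 5 SD of its mean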;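 further: negative B-score means less thallium flux so channel inhibition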
Cl transport mod – KCC2 (human) Cl- transport modulation. Q9H2X9. KCC2 cells, thallium flux FluoZin-2 fluorescence. B-score of Tl+ flux slope (higher = more flux/activation; lower = inhibition) at 10 µM. 190,000 compounds, 2.2% hits. AID 1456;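 active means thallium flux slope and its plate-corrected score both differing from the plate sample mean at a set confidence after two filtering rounds, in either direction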;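 further: slope of fluorescence scaled to starting intensity during 10 to 20 s after thallium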
KCNK3 block – human KCNK3 channel inhibition, primary screen. CHO-KCNK3 thallium flux, FluxOR fluorescence; active compounds read low. B-score at 10 µM. 340,000 compounds, 0.84% hits;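 active means B-score under library mean minus 4 SD, starting fluorescence ratio at most library mean plus 5 SD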;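 further: more negative B-score means stronger inhibition of thallium flux through KCNK3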
KCC2 sec1 – confirmation of human KCC2 transport modulators; shares compounds with Cl transport mod; HEK293-KCC2, thallium flux, FluoZin2 fluorescence; active compounds read high; normalised thallium flux (F/F0 slope) at 10 µM; 3,700 compounds, 15% hits;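 active means thallium flux slope above the same plate's solvent-only control mean plus 3 SD; inconclusive means the two replicate wells disagree; inactive means no significant difference from solvent-only control wells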
KCC2 bumet counter – thallium flux persisting under bumetanide in KCC2 cells, counter-screen secondary assay | shares compounds with Cl transport mod | HEK293-KCC2 + bumetanide/ouabain, thallium flux FluoZin2; active compounds read high | normalized thallium flux at 10 µM | 3,700 compounds, 49% hits | AID 1714;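 active means thallium entry rate above the same plate's blocked-transporter control wells by more than 3 SD; inconclusive means the two repeat wells disagree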;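 further: raw slope of fluorescence over initial fluorescence between 10 and 20 s after thallium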
KCC2 sec2 – confirmation of human KCC2 transport modulators; shares compounds with Cl transport mod; HEK293-KCC2, thallium flux FluoZin2 fluorescence; actives lie on both sides; F/F0 rise rate, 10–20 s post-thallium; normalized thallium flux at 10 µM; 3,700 compounds, 23% hits;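 active means thallium flux slope more than 3 SD above or below the plate's solvent-only control mean, mostly below; inconclusive means the two repeat wells disagreed; inactive means no significant shift from solvent-only controls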;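 further: raw slope with 0.1% DMSO as baseline and bumetanide as block control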
HEK counter1 – acts in parental HEK cells, KCC2 counter-screen; HEK293 parental cells, thallium flux FluoZin2, ouabain; baseline-ratio fluorescence slope, 10–20 s after thallium; shares compounds with Cl transport mod; thallium flux rate (normalised fluorescence) at 10 µM; 3,700 compounds, 46% hits;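 active means thallium flux rate significantly above the same plate's solvent-only control wells, beyond their mean plus 3 SD; inconclusive means the two replicate wells gave conflicting results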
KCC2 ouabain – KCC2 (human) modulation, ouabain retest; 3,700 compounds, 48% hits; shares compounds with Cl transport mod; raw Tl+ flux slope (below DMSO = inhibition, above = activation) at 10 µM; HEK293-KCC2, thallium flux FluoZin2 fluorescence; bidirectional: low = inhibitor, high = activator;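 active means thallium flux slope beyond 3 SD from same-plate DMSO control mean in most replicates, usually higher, sometimes lower; inconclusive means repeat tests gave conflicting results; inactive means no significant difference from controls in most replicates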;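 further: slope of initial-normalized fluorescence between seconds 10 and 20 after thallium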
HEK293 Tl flux2 – acts in parental HEK cells, second KCC2 counter-screen | shares compounds with Cl transport mod | HEK293 parental, thallium flux FluoZin-2 fluorescence slope | thallium flux slope at 10 µM | 3,700 compounds, 33% hits | AID 1718;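 active means thallium flux slope above the same plate's solvent-control mean plus 3 SD in both duplicate wells; inconclusive means duplicate wells that disagreed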;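 further: run without ouabain in cells lacking the KCC2 cotransporter; slope of fluorescence scaled to its starting value between 10 and 20 s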
KCNK9 inh conf – human KCNK9 inhibitor confirmation. shares compounds with KCNK9 block. HEK293 KCNK9 cells, FluxOR thallium flux fluorescence. inhibition, % at 10 µM. 4,900 compounds, 43% hits. AID 492992;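 active means thallium signal inhibited by more than 5 SD of the compound-free buffer control wells, on both duplicate plates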;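 further: 0% = assay buffer control wells without compound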
Kir2-1 spec – mouse Kir2.1 off-target activity of KCNK9 modulators; shares compounds with KCNK9 block; Kir2.1 cells, FluxOR thallium flux fluorescence; inhibition, % at 10 µM; 4,900 compounds, 4% hits;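 active means thallium signal drop more than 5 SD beyond the mean of the no-compound control wells, seen in both duplicate plates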;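 further: signal is fluorescence rise after thallium addition divided by baseline fluorescence; plate controls were assay buffer only for no effect and full block by chlorpromazine control for full effect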
HEK293 Tl ctr – non-induced cell nonspecific activity of KCNK9 modulators; non-induced KCNK9-HEK293, FluxOR thallium flux; shares compounds with KCNK9 block; AID 492997; inhibition, % at 10 µM; 4,900 compounds, 40% hits;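 active means thallium signal drop beyond 5 SD of the untreated control mean, on both duplicate plates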;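 further: plate controls were buffer only IC0 wells for no effect and SID17386958 at its maximal inhibitory level for full effect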
The depositor's hits bear a star; i = inactive; ? = inconclusive; . = no result shown.

SMILES	hERG rescue	KCNQ1 act	KCNQ1 block	KCNK9 block	Cl transport mod	KCNK3 block	KCC2 sec1	KCC2 bumet counter	KCC2 sec2	HEK counter1	KCC2 ouabain	HEK293 Tl flux2	KCNK9 inh conf	Kir2-1 spec	HEK293 Tl ctr
Cc1[nH][nH]c(=O)c1C(c1ccc(-c2ccc(Cl)c(Cl)c2)o1)c1c(C)[nH][nH]c1=O	-8	10*	i	i	-3.9*	i	0.0069	0.0047	0.022*	0.0074	0.015*	0.0093	i	i	i
O=c1cc(-c2ccccc2)nc2c(-c3ccccc3)c(C(F)(F)F)[nH]n12	54*	13*	i	i	3.8*	i	0.0099	0.014*	0.033	0.011*	0.022	0.0091	i	i	i
O=c1oc2ccccc2c(Nc2cc3ccccc3cc2O)c1[N+](=O)[O-]	-13	i	i	i	-4.3*	i	0.0065	0.0046	?	0.0065	0.016*	0.0083*	i	i	i
O=C(Nc1ccc2c(c1)oc1ccccc12)c1ccc2c(c1)OCO2	-7	i	i	i	-0.4	i	.	.	.	.	.	.	.	.	.
CCCCn1c(NS(=O)(=O)c2ccc(C)cc2)c(S(=O)(=O)c2ccccc2)c2nc3ccccc3nc21	-9	9*	i	i	-6.5*	i	0.009	0.017*	0.033	?	?	0.011	i	i	i
CCOc1ccccc1C(=O)NC(C)CCc1ccccc1 (stereo not given)	-5	i	i	i	.	i	.	.	.	.	.	.	.	.	.
CCC(C)(C)n1nnnc1C(c1cccnc1)N1CCN(c2cccc(C(F)(F)F)c2)CC1 (stereo not given)	-9	i	i	-11*	-3.2*	i	0.0068	0.0039*	0.031	?	0.018	0.01	32%*	i	i
O=C(CSc1ncnc2sc3c(c12)CCCC3)N1CCC(c2noc3ccc(F)cc23)CC1	-22	i	i	i	0.71	i	.	.	.	.	.	.	i	i	i
CC(C)[C@H](NC(=O)C1CCN(S(=O)(=O)c2ccc(F)cc2)CC1)C(=O)NCc1ccco1	-11	i	i	i	.	i	.	.	.	.	.	.	.	.	.
COC(=O)c1cc(=O)n(Cc2cccs2)c(=Nc2ccc(F)cc2)s1	-7	i	i	i	-0.021	i	.	.	.	.	.	.	.	.	.
Cc1ccc(C2N(c3ccccc3)C(=S)N3CCCN23)cc1 (stereo not given)	-7	i	i	i	.	i	0.0083	0.0049	0.034	0.0037	0.02	0.011	.	.	.
CCOc1ccc(CN(C(=O)c2oc3ccccc3c2C)C2CCS(=O)(=O)C2)cc1 (stereo not given)	-10	i	i	i	-0.26	i	0.006	0.0043	0.03	0.007	0.017	0.011	.	.	.
